ChEMBL document CHEMBL1123921, “Quinolonecarboxylic acids. 2. Synthesis and antibacterial evaluation of 7-oxo-2,3-dihydro-7H-pyrido[1,2,3-de][1,4]benzothiazine-6-carboxylic acids” (J Med Chem, 1987)
≈ marks a conversion by molar mass, not a printed value.

Legend:
[1] = Urinary clearance was determined in rat at 10 mg/kg intraperitoneal dosage; assay type: ADME, organism-based; design: dose 10 mg/kg, route intraperitoneal; settings: urine, ip, read-out: CL_renal (converted)
Outline: (§1)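 Fasted male Wistar rats (180–230 g) given the drug ip in carboxymethyl cellulose. Plasma and urine extracted with CHCl₃ from citrate buffer pH 6.2 with internal standard. Analysis by reverse-phase C-18 HPLC, 0.1% AcOH/MeOH gradient, 245 nm UV. Urinary clearance and total clearance derived as pharmacokinetic parameters.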

[2] = Urinary clearance was determined in rat at 25 mg/kg os dosage; assay type: ADME, organism-based; design: dose 25 mg/kg; settings: urine, po, read-out: CL_renal (converted)
Outline: (§2)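 Fasted male Wistar rats (180–230 g) dosed orally, suspended in carboxymethyl cellulose. Plasma and urine assayed by HPLC: sample plus internal standard and citrate buffer (0.1 M, pH 6.2), extracted into CHCl₃, dried, redissolved in MeOH. Separation on C-18 with 0.1% AcOH/MeOH gradient, UV detection at 245 nm.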

[3] = Peak plasma concentration at a dose of 100 mg/kg, os route in rat suspended in carboxymethyl cellulose (CMC); assay type: ADME, organism-based; design: dose 100 mg/kg; settings: po, read-out: Activity; outline: as §2
[4] = Peak plasma concentration at a dose of 25 mg/kg, os route in rat suspended in carboxymethyl cellulose (CMC); assay type: ADME, organism-based; design: dose 25 mg/kg; settings: po, read-out: Activity; outline: as §2
[5] = Peak plasma concentration at a dose of 50 mg/kg, os route in rat suspended in carboxymethyl cellulose (CMC); assay type: ADME, organism-based; design: dose 50 mg/kg; settings: po, read-out: Activity
Outline: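 Fasted male Wistar rats (180–230 g), drug suspended in carboxymethyl cellulose, given orally or ip. Plasma (heparinized) and urine from metabolic cages were sampled at various times. The unchanged drug was measured by HPLC after CHCl3 extraction at pH 6.2 with an internal standard, on a C-18 column with an AcOH/MeOH gradient and UV detection at 245 nm. Interassay and intraassay variability was about 10%.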

[6] = Half life period was determined for the compound at 20 mg/kg concentration, oral route in monkey (Macaca fascicularis); assay type: ADME, organism-based; design: dose 20 mg/kg, route oral; settings: cynomolgus monkey, in vivo
Outline: (§3)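 Four male beagle dogs or two Macaca fascicularis monkeys dosed orally, suspended in carboxymethyl cellulose. Venous blood collected into heparinized tubes and plasma separated by low-speed centrifugation. Urine gathered in metabolic cages. Unchanged drug measured by C-18 HPLC (extraction, UV 245 nm).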

[7] = Half life period was determined for the compound at 200 mg/kg concentration, oral route in human; assay type: ADME, organism-based; design: dose 200 mg/kg, route oral; settings: in vivo
Outline: (§4)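 Four healthy volunteers of both sexes took oral capsules (100 mg units) at three dose levels. Venous blood drawn into heparinized tubes and plasma obtained by low-speed centrifugation. Urine collected. Unchanged drug in plasma and urine determined by C-18 HPLC after CHCl₃ extraction, with UV detection at 245 nm.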

[8] = Half life period was determined for the compound at 100 mg/kg concentration, oral route in human; assay type: ADME, organism-based; design: dose 100 mg/kg, route oral; settings: in vivo; outline: as §4
Rattus norvegicus = assay: Volume of distribution at a dose of 25 mg/kg, intraperitoneal route in rat suspended in carboxymethyl cellulose (CMC); assay type: ADME, organism-based; design: dose 25 mg/kg, route intraperitoneal; settings: in vivo, ip; outline: as §1
[9] = Time taken for peak plasma concentration at a dose of 100 mg/kg, os route in rat suspended in carboxymethyl cellulose (CMC); assay type: ADME, organism-based; design: dose 100 mg/kg; settings: po; outline: as §2
[10] = Time taken for peak plasma concentration at a dose of 20 mg/kg, oral route in dog(beagle) suspended in carboxymethyl cellulose (CMC); assay type: ADME, organism-based, Canis lupus familiaris; design: dose 20 mg/kg, route oral; outline: as §3
[11] = Urinary excretion for the compound was evaluated as percent dose excreted at 200 mg/kg oral dosage in human; assay type: ADME, organism-based; design: dose 200 mg/kg, route oral; settings: urine; outline: as §4
[12] = Peak plasma concentration at a dose of 400 mg/kg, oral route in human; assay type: ADME, organism-based; design: dose 400 mg/kg, route oral; settings: read-out: Activity; outline: as §4
[13] = Urinary excretion for the compound was evaluated as percent dose excreted at 25 mg/kg intraperitoneal dosage; assay type: ADME, organism-based; design: dose 25 mg/kg, route intraperitoneal; settings: urine, ip; outline: as §1
[14] = Urinary excretion for the compound was evaluated as percent dose excreted at 25 mg/kg os dosage; assay type: ADME, organism-based; design: dose 25 mg/kg; settings: urine, po; outline: as §2
[15] = Urinary excretion for the compound was evaluated as percent dose excreted at 100 mg/kg oral dosage in human; assay type: ADME, organism-based; design: dose 100 mg/kg, route oral; settings: urine; outline: as §4
[16] = Urinary excretion for the compound was evaluated as percent dose excreted at 20 mg/kg oral dosage in dog (beagle);Range is between (8-10).; assay type: ADME, organism-based, Canis lupus familiaris; design: dose 20 mg/kg, route oral; settings: urine; outline: as §3
[17] = Time taken for peak plasma concentration at a dose of 400 mg/kg, oral route in human; assay type: ADME, organism-based; design: dose 400 mg/kg, route oral; outline: as §4
[18] = Time taken for peak plasma concentration at a dose of 20 mg/kg, oral route in monkey (Macaca fascicularis) suspended in carboxymethyl cellulose (CMC); assay type: ADME, organism-based; design: dose 20 mg/kg, route oral; settings: cynomolgus monkey; outline: as §3
[19] = Time taken for peak plasma concentration at a dose of 200 mg/kg, oral route in human; assay type: ADME, organism-based; design: dose 200 mg/kg, route oral; outline: as §4
[20] = Tissue levels determined 1 hr after peroral dose of 50 mg/kg in heart; settings: po
Enterobacter cloacae = assay: In vitro antibacterial activity against clinical isolates of Enterobacter cloacae 041 (gram negative) by agar dilution assay.; assay type: functional
Outline: (§5)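 Agar dilution on Isosensitest agar; compound incorporated by twofold serial dilution. Overnight broth cultures delivered by multipoint inoculator at 10⁵ CFU per point. Plates read after 18 h at 37 °C. MIC taken as the lowest concentration giving complete growth inhibition.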

Escherichia coli = assay: In vitro antibacterial activity against clinical isolates of Escherichia coli 15 (gram negative) by agar dilution assay.; assay type: functional; outline: as §5
Klebsiella pneumoniae = assay: In vitro antibacterial activity against clinical isolates of Klebsiella pneumoniae-4 (gram negative) by agar dilution assay.; assay type: functional; outline: as §5
Morganella morganii = assay: In vitro antibacterial activity against clinical isolates of Proteus morganii 27 (gram negative) by agar dilution assay.; assay type: functional; outline: as §5
Pseudomonas aeruginosa = assay: In vitro antibacterial activity against clinical isolates of Pseudomonas aeruginosa 2437 (gram negative) by agar dilution assay.; assay type: functional; outline: as §5
Staphylococcus aureus = assay: In vitro antibacterial activity against clinical isolates of Staphylococcus aureus 18773 (gram-positive) by agar dilution assay.; assay type: functional; outline: as §5
[21] = Ratio of tissue (kidney) levels to plasma levels after 1 hr of treatment; assay type: ADME
Outline: (§6)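 Male Wistar rats received 50 mg/kg po and were killed at 1 and 15 h. Tissue homogenates and plasma extracted with CHCl₃ after adding internal standard and pH 6.2 citrate buffer. Drug quantified by C-18 HPLC with UV at 245 nm. Tissue level divided by plasma level.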

[22] = Ratio of tissue (heart) levels to plasma levels after 1 hr of treatment; assay type: ADME; outline: as §6
[23] = Half life period was determined for the compound at 50 mg/kg concentration, os route; settings: in vivo, po
[24] = Ratio of tissue (heart) levels to plasma levels after 15 hr of treatment; assay type: ADME; outline: as §6
[25] = Tissue levels determined 1 hr after peroral dose of 50 mg/kg in kidney; settings: po
[26] = Ratio of tissue (liver) levels to plasma levels after 15 hr of treatment; assay type: ADME; outline: as §6
in vivo [27] = settings: liver, po, 50 mg/kg
in vivo [28] = settings: heart, po, 50 mg/kg
in vivo [29] = settings: plasma, po, 50 mg/kg
in vivo [30] = settings: ip, 25 mg/kg
in vivo [31] = settings: po, 25 mg/kg
in vivo [32] = settings: kidney, po, 50 mg/kg

With `CN1CCN(c2c(F)cc3c(=O)c(C(=O)O)cn4c3c2SCC4)CC1` [RUFLOXACIN] the CL renal [1] was 0.75 mL/min/kg, the CL renal [2] was 1.21 mL/min/kg and the Cmax [3] was 21000 ng/mL. For the same compound, the Cmax [4] was 6000 ng/mL, the Cmax [5] was 8000 ng/mL and the half-life [6] was 50 h. For the same compound, the half-life [7] was 35 h, the half-life [8] was 30 h and the Vd (Rattus norvegicus) was 3 L/kg. It also gave a Tmax [9] of 1 h, a Tmax [10] of 4 h and a dose excreted [11] of 55%. The Cmax [12] was 2730 ng/mL, the dose excreted [13] was 22.2% and the dose excreted [14] was 24.5%. It also gave a dose excreted [15] of 45%, a dose excreted [16] of 8% and a Tmax [17] of 2 h. The Tmax [18] was 2 h, the Tmax [19] was 4 h and the concentration at 1 h [20] was 31000 ng/mL. It also gave an MIC (Enterobacter cloacae) of under 0.39 µg/mL, an MIC (Escherichia coli) of 0.78 µg/mL (≈ 2.15 µM) and an MIC (Klebsiella pneumoniae) of under 0.39 µg/mL. For the same compound, the MIC (Morganella morganii) was 1.56 µg/mL (≈ 4.29 µM), the MIC (Pseudomonas aeruginosa) was 12.5 µg/mL (≈ 34.4 µM) and the MIC (Staphylococcus aureus) was 0.78 µg/mL (≈ 2.15 µM). It also gave a Kp at 1 h [21] of 6, a Kp at 1 h [22] of 3 and a half-life [23] of 8.7 h. The Kp at 15 h [24] was 1.7, the concentration at 1 h [25] was 61000 ng/mL and the Kp at 15 h [26] was 3.7. It also gave a concentration at 15 h (in vivo [27]) of 11000 ng/mL, a concentration at 15 h (in vivo [28]) of 5000 ng/mL and a concentration at 15 h (in vivo [29]) of 3000 ng/mL. For the same compound, the half-life (in vivo [30]) was 9.9 h, the half-life (in vivo [31]) was 8.7 h and the concentration at 15 h (in vivo [32]) was 8000 ng/mL.
